Test results: ChEMBL document CHEMBL1127042, “Molecular size and flexibility as determinants of selectivity in the oxidation of N-methyl-4-phenyl-1,2,3,6-tetrahydropyridine analogs by monoamine oxidase A and B” (J Med Chem, 1993)

Columns and labels:
[1] = substrate: CN1CC=C(Cc2ccsc2)CC1; experiment: (§1) Michaelis-Menten constant against MAO B.; parameters: species or system Bos taurus
Method in brief: (§2)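 Beef liver MAO B, purified. Initial oxidation rates measured polarographically at 30 °C in sodium phosphate buffer, pH 7.2, with 0.2% (w/v) Brij-35. The reaction was started by adding enzyme, dosed so rates were measurable within 60-120 s. Vmax came from double-reciprocal plots. Turnover number was Vmax per flavin content. Flavin content came from the optical density change on anaerobic reduction by benzylamine.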

[2] = substrate: CN1CC=C(c2cccs2)CC1; experiment: as §1; parameters: species or system Bos taurus; method in brief: as §2
[3] = substrate: CN1CC=C(Cc2cccs2)CC1; experiment: as §1; parameters: species or system Bos taurus; method in brief: as §2
[4] = substrate: CN1CC=C(Cc2cccc3ccccc23)CC1; experiment: as §1; parameters: species or system Bos taurus; method in brief: as §2
[5] = substrate: CN1CC=C(CCc2ccsc2)CC1; experiment: as §1; parameters: species or system Bos taurus; method in brief: as §2
[6] = substrate: CN1CC=C(c2ccc3ccccc3c2)CC1; experiment: as §1; parameters: species or system Bos taurus; method in brief: as §2
[7] = substrate: CN1CC=C(Cc2ccc3ccccc3c2)CC1; experiment: as §1; parameters: species or system Bos taurus; method in brief: as §2
[8] = substrate: CN1CC=C(CCc2cccc3ccccc23)CC1; experiment: as §1; parameters: species or system Bos taurus; method in brief: as §2
[9] = substrate: CN1CC=C(c2ccsc2)CC1; experiment: as §1; parameters: species or system Bos taurus; method in brief: as §2
[10] = substrate: CN1CC=C(CCc2ccc3ccccc3c2)CC1; experiment: as §1; parameters: species or system Bos taurus; method in brief: as §2
[11] = substrate: CN1CC=C(CCc2cccs2)CC1; experiment: as §1; parameters: species or system Bos taurus; method in brief: as §2
[12] = substrate: CN1CC=C(CCc2ccccc2)CC1; experiment: as §1; parameters: species or system Bos taurus; method in brief: as §2
[13] = substrate: NCc1ccccc1; experiment: as §1; parameters: species or system Bos taurus; method in brief: as §2
[14] = substrate: NCCC(=O)c1ccccc1N; experiment: as §1; parameters: species or system Bos taurus; method in brief: as §2
[15] = substrate: CN1CC=C(Cc2ccccc2)CC1; experiment: as §1; parameters: species or system Bos taurus; method in brief: as §2
[16] = substrate: CN1CC=C(c2cccc3ccccc23)CC1; experiment: as §1; parameters: species or system Bos taurus; method in brief: as §2
[17] = substrate: CN1CC=C(Cc2ccsc2)CC1; experiment: (§3) Michaelis-Menten constant against MAO A.
Method in brief: (§4)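 Human liver MAO A expressed in yeast, purified. Initial oxidation rates measured polarographically (O2 uptake) at 30 °C in sodium phosphate buffer, pH 7.2, with 0.2% (w/v) Brij-35. Enzyme was added last to start the reaction, and its amount was set so rates were read within 60-120 s. Vmax came from double-reciprocal plots. TN was Vmax divided by flavin content. Flavin content was found from the optical density change on anaerobic reduction by kynuramine.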

[18] = substrate: CN1CC=C(c2cccs2)CC1; experiment: as §3; method in brief: as §4
[19] = substrate: CN1CC=C(Cc2cccs2)CC1; experiment: as §3; method in brief: as §4
[20] = substrate: CN1CC=C(Cc2cccc3ccccc23)CC1; experiment: as §3; method in brief: as §4
[21] = substrate: CN1CC=C(CCc2ccsc2)CC1; experiment: as §3; method in brief: as §4
[22] = substrate: CN1CC=C(c2ccc3ccccc3c2)CC1; experiment: as §3; method in brief: as §4
[23] = substrate: CN1CC=C(Cc2ccc3ccccc3c2)CC1; experiment: as §3; method in brief: as §4
[24] = substrate: CN1CC=C(CCc2cccc3ccccc23)CC1; experiment: as §3; method in brief: as §4
[25] = substrate: CN1CC=C(c2ccsc2)CC1; experiment: as §3; method in brief: as §4
[26] = substrate: CN1CC=C(CCc2ccc3ccccc3c2)CC1; experiment: as §3; method in brief: as §4
[27] = substrate: CN1CC=C(CCc2cccs2)CC1; experiment: as §3; method in brief: as §4
[28] = substrate: CN1CC=C(CCc2ccccc2)CC1; experiment: as §3; method in brief: as §4
[29] = substrate: NCc1ccccc1; experiment: as §3; method in brief: as §4
[30] = substrate: NCCC(=O)c1ccccc1N; experiment: as §3; method in brief: as §4
[31] = substrate: CN1CC=C(Cc2ccccc2)CC1; experiment: as §3; method in brief: as §4
[32] = substrate: CN1CC=C(c2cccc3ccccc23)CC1; experiment: as §3; method in brief: as §4

B1: Amine oxidase [flavin-containing] B (Bos taurus) (protein)
chain: MSSKCDVVVVGGGISGMAAAKLLHDSGLNVIVLEARDRVGGRTYTLRNQKVKYVDLGGSYVGPTQNHILRLSKELGLETYKVNEVERLIHHTKGKSYPFRGSFPSVWNPITYLDHNNLWRTMDDMGREIPSDAPWKAPLAEQWDLMTMKELLDKICWTESSKQLAILFVNLCVTAEIHEVSALWFLWYVKQCGGTTRIFSTSNGGQERKFVGGSGQVSERIMDLLGDRVKLERPVIHIDQTGENVLVETLNHELYEAKYVISAVPPVLGMKIHFNPPLPMMRNQLITRVPLGSVIKSIVYYKEPFWRNMDYCGSMIIEGEEAPVAYALDDTKPDGSYPAIIGFILAHKARKLARLTKEERLKKLCDLYAKVLGSQEALHPVHYEEKNWCEEQYSGGCYTSYFPPGIMTQYGRVLRQPVGRIYFAGTETATHWSGYMEGAVEAGERAAREILHAMGKIPEDEIWLPEPESVDVPAKPITTTFLQRHLPSVPGLLKLIGLTTIFSATALGFLAHKRGLLVRI
Km [1]: 195 µM
Km [2]: 168 µM
Km [3]: 102 µM
Km [4]: 850 µM
Km [5]: 57 µM
Km [6]: 730 µM
Km [7]: 840 µM
Km [8]: 1280 µM
Km [9]: 26 µM
Km [10]: 1030 µM
Km [11]: 49 µM
Km [12]: 54 µM
Km [13]: 290 µM
Km [14]: 84 µM
Km [15]: 154 µM
Km [16]: 110 µM

B2: Amine oxidase [flavin-containing] A (Homo sapiens) (protein)
chain: MENQEKASIAGHMFDVVVIGGGISGLSAAKLLTEYGVSVLVLEARDRVGGRTYTIRNEHVDYVDVGGAYVGPTQNRILRLSKELGIETYKVNVSERLVQYVKGKTYPFRGAFPPVWNPIAYLDYNNLWRTIDNMGKEIPTDAPWEAQHADKWDKMTMKELIDKICWTKTARRFAYLFVNINVTSEPHEVSALWFLWYVKQCGGTTRIFSVTNGGQERKFVGGSGQVSERIMDLLGDQVKLNHPVTHVDQSSDNIIIETLNHEHYECKYVINAIPPTLTAKIHFRPELPAERNQLIQRLPMGAVIKCMMYYKEAFWKKKDYCGCMIIEDEDAPISITLDDTKPDGSLPAIMGFILARKADRLAKLHKEIRKKKICELYAKVLGSQEALHPVHYEEKNWCEEQYSGGCYTAYFPPGIMTQYGRVIRQPVGRIFFAGTETATKWSGYMEGAVEAGERAAREVLNGLGKVTEKDIWVQEPESKDVPAVEITHTFWERNLPSVSGLLKIIGFSTSVTALGFVLYKYKLLPRS
Km [17]: 136 µM
Km [18]: 188 µM
Km [19]: 48 µM
Km [20]: 167 µM
Km [21]: 130 µM
Km [22]: 4.6 µM
Km [23]: 36 µM
Km [24]: 76 µM
Km [25]: 102 µM
Km [26]: 43 µM
Km [27]: 108 µM
Km [28]: 120 µM
Km [29]: 780 µM
Km [30]: 170 µM
Km [31]: 66 µM
Km [32]: 74 µM
